Measurements from different studies.
Compare with care: the assays were run in different laboratories.
Cnr2: Cannabinoid receptor 2 (Cnr2, Mus musculus, UniProt P47936)
G protein-coupled receptor 88: G protein-coupled receptor 88 (Homo sapiens, UniProt Q9GZN0)
pol: pol (Feline immunodeficiency virus, UniProt P16088)
CTSL: Procathepsin L (CTSL, Homo sapiens, UniProt P07711)
mreB: mreB (Escherichia coli, UniProt P0A9X4)

SMILES | target | assay | test system | conditions | endpoint | value
CCOC(=O)C(CC)(CCCSCCOCCOCCNc1ccc([N+](=O)[O-])c2nonc12)NC(=O)c1ccc(C2CC2)c(Cc2ccc(F)cc2)n1 (racemic) | Cnr2 | cAMP, agonist |  |  | EC50 | 0.102 µM
O=P(O)(O)Oc1cccc(OP(=O)(O)O)c1 | Signal transducer and activator of transcription 5B, SH2 (STAT5B, Homo sapiens, UniProt P51692) | ligand displacement, FP |  |  | IC50 | 55 µM
N[C@@H](CCP(=O)(O)O)C(=O)O | Metabotropic glutamate receptor 7 (Grm7, Rattus norvegicus, UniProt P35400) | calcium signal, agonist |  |  | EC50 | 117 µM
NC(=O)[C@@H]1CC(F)(F)CN1C(=O)c1ccc(N2CC(F)(F)C2)c(OCC2CC2)n1 | Cnr2 | ligand displacement, radioligand |  | cell membranes | Ki | 0.189 µM
CC[C@@H](C)COc1ccc([C@@H](CO)C(=O)N[C@H](C)c2ccccc2)cc1 | G protein-coupled receptor 88 | cAMP, agonist, TR-FRET |  |  | EC50 | 3.09 µM
Cc1cc(/C=C/C#N)cc(C)c1Nc1ccnc(Nc2ccc(C#N)cc2)n1 | pol | binding, SPR |  |  | Kd | 16 µM
CC(C)C[C@@H]1C(=O)N[C@H]([C@@H](C)O)C(=O)N[C@H](C)[C@@H](C)C(=O)O[C@@H](Cc2ccccc2)C(=O)N(C)[C@@H](C(C)C)C(=O)N2CCC[C@H]2C(=O)N(C)[C@H](Cc2ccccc2)C2=N[C@@H](CS2)C(=O)N[C@H](C)C2=N[C@@H](CS2)C(=O)N1C | CTSL | enzyme activity, inhibitor |  |  | IC50 | 21.3 µM
CCOC(=O)C(CC)(CCCSCCOCCOCCOCCOCCNC(=O)OC(C)(C)C)NC(=O)c1ccc(C2CC2)c(Cc2ccc(F)cc2)n1 (stereo not shown) | Cnr2 | cAMP, agonist |  |  | EC50 | 0.031 µM
Cc1cc(SCc2sc(-c3ccc(C(F)(F)F)c(F)c3)nc2C)ccc1OCC(=O)O | Thyroid hormone receptor beta (THRB, Homo sapiens, UniProt P10828) | reporter gene, antagonist, luciferase |  |  | IC50 | 25.8 µM
O=C(/C=C/c1cccc(S(=O)(=O)Nc2ccccc2)c1)NO | Histone deacetylase 4 (HDAC4, Homo sapiens, UniProt P56524) | cell-free assay |  |  | Kd | > 30.2 µM
CCCC#Cc1ccc([C@@H](CO)C(=O)N[C@H](C)c2ccccc2)cc1 | G protein-coupled receptor 88 | cAMP, agonist, TR-FRET |  |  | EC50 | 0.204 µM
C[C@H](N)Cn1ncc2ccc3c(c21)CCCO3 | Alpha-1B adrenergic receptor (Adra1b, Rattus norvegicus, UniProt P15823) | ligand displacement, radioligand |  |  | IC50 | 74 µM
NC1CCCCc2c1[nH]c1cc(Cl)c(Cl)cc21 (stereo not shown) | mreB | ATPase activity, inhibitor, absorbance |  |  | IC50 | 29 µM
CCOC(=O)[C@](CC)(CCC[S+]([O-])CCOCCOCCNC(=O)OC(C)(C)C)NC(=O)c1ccc(C2CC2)c(Cc2ccc(F)cc2)n1 (stereo partly shown) | Cnr2 | ligand displacement, radioligand |  | cell membranes | Ki | 0.09 µM
Cc1nc([C@@](C)(CC2CC2)NC(=O)c2cc(OCC(F)(F)F)c(C3CC3)cn2)no1 | Cnr2 | cAMP, agonist |  |  | EC50 | 0.003 µM
O=C(NCc1ccc(F)cc1)c1cccc(Nc2ccc(-c3ccccc3)nn2)c1 | Anoctamin-2 (ANO2, Homo sapiens, UniProt Q9NQ90) | ion flux, inhibitor |  |  | IC50 | 8.2 µM
CC(N)c1cc2cc(Br)ccc2[nH]1 (stereo not shown) | mreB | ATPase activity, inhibitor, absorbance |  |  | IC50 | 120 µM
O=[As](O)(O)c1ccc(Cc2ccc([As](=O)(O)O)cc2)cc1 | Autotaxin (ENPP2, Homo sapiens, UniProt Q13822) | enzyme activity, inhibitor, absorbance |  | pH 8 | Ki | 0.026 µM
COC(=O)[C@H](CCC(=O)Nc1cccc2c1ccn2Cc1cccc(C(N)=O)c1)NC(=O)OCc1ccccc1 | NAD-dependent protein deacetylase sirtuin-1 (SIRT1, Homo sapiens, UniProt Q96EB6) | enzyme activity, inhibitor |  |  | IC50 | 67 µM
Cc1ccnc2c1NC(=O)c1cccnc1N2C1CC1 | pol | binding, SPR |  |  | Kd | 185 µM
CCOC(=O)C(CC)(CCCSCCOCCOCCOCCNC(=O)OC(C)(C)C)NC(=O)c1ccc(C2CC2)c(Cc2ccc(F)cc2)n1 (stereo not shown) | Cnr2 | cAMP, agonist |  |  | EC50 | 0.021 µM
CC[C@H](NC(=O)OCc1ccccc1)C(=O)N[C@H](C(=O)N[C@@H](Cc1ccccc1)C(=O)N(C)N(C#N)CCC(N)=O)C(C)(C)C | CTSL | enzyme activity, inhibitor |  |  | Ki | 0.123 µM
C=CC(O)CO (stereo not shown) | Cytochrome P450 2E1 (Cyp2e1, Rattus norvegicus, UniProt P05182) | enzyme activity, inhibitor | Fischer 344 rat, liver microsomes | 30 min | IC50 | 1000 µM
Cc1nonc1Cn1nnc2c(N3CC[C@H](O)C3)nc(C(C)(C)C)nc21 | Cnr2 | ligand displacement, radioligand |  | cell membranes | Ki | 0.061 µM
NC1CCCCc2c1[nH]c1ccc(Cl)c(Cl)c21 (stereo not shown) | mreB | ATPase activity, inhibitor, absorbance |  |  | IC50 | 25 µM
